Measured values as given in ChEMBL document CHEMBL1140188, “Photoinduced cytotoxicity and biodistribution of prostate cancer cell-targeted porphyrins” (J Med Chem, 2008).
Numbered stars: 1 amine (or outer) side, 2 acyl side, 3 side chain; on linkers, the order of the positions; unused ones are H or OH. Bridge positions count the residues as written; N and C are the ends. Square brackets hold non-standard residues; d marks the D form. Peptide text beside a SMILES is read from it. I, II: the chains in the order shown. * marks the point of attachment. X1 = O=C(COCC(=O)*)Nc1ccc(-c2c3nc(c(-c4ccccc4)c4ccc([nH]4)c(-c4ccccc4)c4nc(c(-c5ccccc5)c5ccc2[nH]5)C=C4)C=C3)cc1; NH(CH2CH2O)6CH2CO = O=C(COCCOCCOCCOCCOCCOCCN[*:1])[*:2]

What was measured:
[1] = Phototoxicity against human PC3M cells after 24 hrs followed by exposure to 1 J/cm'2 light for 20 mins; type: functional, cell-based; conditions: pc-3m
How it was run: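 PC-3M cells were plated as for the dark assay and loaded with a range of concentrations for 24 h in quadruplicate. After washing, the medium was replaced with DMEM containing 50 mM HEPES, pH 7.4. Cells were irradiated on ice with a 100 W halogen lamp through a 610 nm long-pass filter and a water IR filter for 20 min, about 1 J/cm2. They were then incubated overnight and viable cells counted by hemocytometer relative to controls, giving IC50.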

[2] = Cytotoxicity against human PC3M cells after 24 hrs under dark condition; type: functional, cell-based; conditions: PC-3M
How it was run: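 PC-3M cells in DMEM/10% FBS were seeded at 10000 cells/cm2 and attached overnight. They were exposed to increasing concentrations up to 100 µM for 24 h in the dark, in quadruplicate wells. Detached cells were washed off and attached cells were trypsinised and counted by hemocytometer. Viability is expressed as % of untreated controls, and IC50 was taken from the curves.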

[3] = Ratio of IC50 for human PC3M cells under dark condition to IC50 for human PC3M cells exposed to 1 J/cm'2 light; type: functional
How it was run: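 Ratio of the dark IC50 (24 h exposure, hemocytometer viable count) to the light IC50 (24 h loading, then 610 nm long-pass halogen light, about 1 J/cm2, 20 min on ice, overnight incubation, then counting) in PC-3M cells.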

Liver = experiment: Biodistribution in human PC3M cells xenografted SCID mouse liver assessed per mg of protein at 1 umol/kg, ip after 24 hrs; type: ADME, organism-based; conditions: in vivo
How it was run: (§1)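 Male SCID mice carrying PC-3M tumours (2 × 10^6 cells injected into the dorsum between the shoulder blades, grown 5-6 weeks to about 0.1 cm3) received 1.0 µmol/kg ip in 5% dextrose. Tissues were collected at 24 h, solubilised at 37 °C and homogenised. Porphyrin fluorescence (530/645 nm) was read against per-tissue standard curves, vehicle-only background was subtracted, and results are given as pmol/mg tissue protein, mean ± SE, n = 4.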

[4] = Biodistribution in human PC3M cells xenografted SCID mouse tumor assessed per mg of protein at 1 umol/kg, ip after 24 hrs; type: ADME, organism-based, Neoplasm; conditions: in vivo; how it was run: as §1

SMILES	IC50 [1]	IC50 [2]	Ratio IC50 [3]	Drug uptake (Liver)	Drug uptake [4]
Oc1cccc(-c2c3nc(c(-c4cccc(O)c4)c4ccc([nH]4)c(-c4cccc(O)c4)c4ccc([nH]4)c(-c4cccc(O)c4)c4nc2CC4)C=C3)c1	1.61 µM	16.1 µM	–	–	–
N=C(N)NCCC[C@H](NC(=O)[C@H](CCCCN)NC(=O)[C@H](CCCNC(=N)N)NC(=O)[C@H](CCCNC(=N)N)NC(=O)CCCC(=O)Nc1ccc(-c2c3nc(c(-c4ccccc4)c4ccc([nH]4)c(-c4ccccc4)c4nc(c(-c5ccccc5)c5ccc2[nH]5)C=C4)C=C3)cc1)C(=O)O	1.48 µM	10.7 µM	7	–	–
N=C(N)NCCC[C@H](NC(=O)CNC(=O)COCCOCCOCCOCCOCCOCCNC(=O)COCC(=O)Nc1ccc(-c2c3nc(c(-c4ccccc4)c4ccc([nH]4)c(-c4ccccc4)c4nc(c(-c5ccccc5)c5ccc2[nH]5)C=C4)C=C3)cc1)C(=O)N[C@@H](CCCCN)C(=O)N[C@@H](CCCCN)C(=O)N[C@@H](CCCNC(=N)N)C(=O)N[C@@H](CCCNC(=N)N)C(=O)N[C@@H](CCC(N)=O)C(=O)N[C@@H](CCCNC(=N)N)C(=O)N[C@@H](CCCNC(=N)N)C(=O)N[C@@H](CCCNC(=N)N)C(=O)N1CCC[C@H]1C(=O)N1CCC[C@H]1C(=O)N[C@@H](CCC(N)=O)C(=O)O	0.4 µM	38.3 µM	96	16.1 pmol	8.1 pmol
CC(C)[C@H](NC(=O)[C@H](CCCCN)NC(=O)[C@H](CCCNC(=N)N)NC(=O)[C@H](CCCCN)NC(=O)[C@H](CCCCN)NC(=O)[C@H](CCCCN)NC(=O)[C@@H]1CCCN1C(=O)CNC(=O)COCCOCCOCCOCCOCCOCCNC(=O)C[C@H](NC(=O)COCC(=O)Nc1ccc(-c2c3nc(c(-c4ccccc4)c4ccc([nH]4)c(-c4ccccc4)c4nc(c(-c5ccccc5)c5ccc2[nH]5)C=C4)C=C3)cc1)C(=O)NCCOCCOCCOCCOCCOCCOCC(=O)NCC(=O)N1CCC[C@H]1C(=O)N[C@@H](CCCCN)C(=O)N[C@@H](CCCCN)C(=O)N[C@@H](CCCCN)C(=O)N[C@@H](CCCNC(=N)N)C(=O)N[C@@H](CCCCN)C(=O)N[C@H](C(=O)O)C(C)C)C(=O)O (I: X1-D[NH(CH2CH2O)6CH2CO]GPKKKRKV-OH / II: [NH(CH2CH2O)6CH2CO]GPKKKRKV-OH; amide I:1-II:N)	2.95 µM	20.8 µM	7	–	–
CC(C)C[C@H](NC(=O)[C@H](CCCCN)NC(=O)[C@H](CCCCN)NC(=O)[C@H](CCCCN)NC(=O)[C@H](C)NC(=O)[C@H](CCC(N)=O)NC(=O)CNC(=O)[C@H](C)NC(=O)[C@H](CCCCN)NC(=O)[C@H](CCCCN)NC(=O)[C@@H](NC(=O)[C@H](C)NC(=O)[C@H](C)NC(=O)[C@@H]1CCCN1C(=O)[C@H](CCCNC(=N)N)NC(=O)[C@H](CCCCN)NC(=O)COCCOCCOCCOCCOCCOCCNC(=O)COCC(=O)Nc1ccc(-c2c3nc(c(-c4ccccc4)c4ccc([nH]4)c(-c4ccccc4)c4nc(c(-c5ccccc5)c5ccc2[nH]5)C=C4)C=C3)cc1)[C@@H](C)O)C(=O)N[C@@H](CCC(=O)O)C(=O)N[C@@H](CC(=O)O)C(=O)N1CCC[C@H]1C(=O)N[C@@H](CCCNC(=N)N)C(=O)N[C@@H](CCCCN)C(=O)N[C@@H](CCCCN)C(=O)N[C@@H](CCCNC(=N)N)C(=O)N[C@@H](CCCNC(=N)N)C(=O)N[C@@H](CCC(N)=O)C(=O)N[C@@H](CCCNC(=N)N)C(=O)N[C@@H](CCCNC(=N)N)C(=O)N[C@@H](CCCNC(=N)N)C(=O)N1CCC[C@H]1C(=O)N1CCC[C@H]1C(=O)N[C@@H](CCC(N)=O)C(=O)NCC(=O)O (X1-[NH(CH2CH2O)6CH2CO]KRPAATKKAGQAKKKLEDPRKKRRQRRRPPQG-OH)	1.21 µM	32.9 µM	27	–	–
CC[C@H](C)[C@H](NC(=O)[C@H](CCCCN)NC(=O)[C@@H](NC(=O)[C@H](CCC(N)=O)NC(=O)[C@H](CCCNC(=N)N)NC(=O)COCCOCCOCCOCCOCCOCCNC(=O)COCC(=O)Nc1ccc(-c2c3nc(c(-c4ccccc4)c4ccc([nH]4)c(-c4ccccc4)c4nc(c(-c5ccccc5)c5ccc2[nH]5)C=C4)C=C3)cc1)[C@@H](C)CC)C(=O)N[C@@H](Cc1c[nH]c2ccccc12)C(=O)N[C@@H](Cc1ccccc1)C(=O)N[C@@H](CCC(N)=O)C(=O)N[C@@H](CC(N)=O)C(=O)N[C@@H](CCCNC(=N)N)C(=O)N[C@@H](CCCNC(=N)N)C(=O)N[C@@H](CCSC)C(=O)N[C@@H](CCCCN)C(=O)N[C@@H](Cc1c[nH]c2ccccc12)C(=O)N[C@@H](CCCCN)C(=O)N[C@@H](CCCCN)C(=O)N[C@@H](C)C(=O)N1CCC[C@H]1C(=O)N1CCC[C@H]1C(=O)N[C@@H](CCCCN)C(=O)N[C@@H](CCCCN)C(=O)N[C@@H](CCCCN)C(=O)N[C@@H](CCCNC(=N)N)C(=O)N[C@@H](CCCCN)C(=O)N[C@H](C(=O)NCC(=O)O)C(C)C (X1-[NH(CH2CH2O)6CH2CO]RQIKIWFQNRRMKWKKAPPKKKRKVG-OH)	1.34 µM	11.4 µM	8.5	–	–
